In brackets after ≈: the same amount, converted by molar mass. Activity calls are given as the source filed them. No cut-off for these calls is given here.
Columns and labels:
Staphylococcus aureus [1] = assay: Antibacterial activity against Staphylococcus aureus infected in CD1 mouse thigh muscle assessed as reduction in colony forming unit at 3.0 mg/kg, ip administered 2 hrs after infection measured after 48 hrs; format: functional, Muscle tissue; details: route intraperitoneal
Summary of the method: (§1)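 Neutropenic thigh infection in CD-1 mice. Neutropenia induced by cyclophosphamide 100 mg/kg ip on days -4 and -1. Each rear thigh inoculated im with MRSA, 1.5 × 10⁶ cfu in 50 μL. n = 2 mice per group, each thigh a data point. Compound given ip starting 2 h post-inoculation; saline and vancomycin controls. Sacrifice at 48 h; thighs weighed, homogenized in 5.0 mL saline, plated for cfu/g tissue.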

Staphylococcus aureus [2] = assay: Antibacterial activity against Staphylococcus aureus infected in CD1 mouse thigh muscle assessed as reduction in colony forming unit at 15 mg/kg, ip administered 2 hrs after infection measured after 48 hrs; format: functional, Muscle tissue; details: route intraperitoneal; summary of the method: as §1
Pseudomonas aeruginosa = assay: Antibacterial activity against Pseudomonas aeruginosa at 100 ug/ml by NCCLS method; format: functional, organism-based
Escherichia coli = assay: Antibacterial activity against Escherichia coli at 100 ug/ml by NCCLS method; format: functional, organism-based
Aspergillus fumigatus = assay: Antifungal activity against Aspergillus fumigatus at 100 ug/ml by NCCLS method; format: functional, organism-based
Vero = assay: Cytotoxicity against african green monkey Vero cells up to 100 ug/ml; format: cell-based; details: chlorocebus sabaeus
[3] = system: Mycobacterium intracellulare; assay: Antibacterial activity against Mycobacterium intracellular at 100 ug/ml by NCCLS method; format: functional, organism-based
Candida albicans = assay: Antifungal activity against Candida albicans at 100 ug/ml by NCCLS method; format: functional, organism-based
Cryptococcus neoformans = assay: Antifungal activity against Cryptococcus neoformans at 100 ug/ml by NCCLS method; format: functional, organism-based
Staphylococcus aureus [4] = assay: Antibacterial activity against Staphylococcus aureus by NCCLS method; format: functional, organism-based
Summary of the method: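 Microdilution per CLSI (formerly NCCLS). Samples run in duplicate, diluted in 0.9% saline in 96-well plates, then microbial suspensions added to reach the target inocula. Media and solvent controls in every assay. IC50 read from a plot of percent growth against concentration. MIC taken as the lowest concentration with no detectable growth; MBC as the lowest concentration that kills the organism.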

Mus musculus = assay: Toxicity in CD1 mouse up to 20 mg/kg, ip after 2 days; format: organism-based; set-up: dose 20 mg/kg, route intraperitoneal; details: in vivo, 48 h
Summary of the method: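 Preliminary tolerance study: CD-1 mice dosed ip daily for 2 days at up to 20 mg/kg and watched for untoward effects.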

Staphylococcus aureus [5] = assay: Antibacterial activity against methicillin-resistant Staphylococcus aureus by NCCLS method; format: functional, organism-based
Summary of the method: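 MRSA tested in vitro by CLSI (formerly NCCLS) broth microdilution. Samples were diluted in 0.9% saline and run in duplicate in 96-well microplates. Cell suspension was added to reach the target inoculum, with media and solvent controls included. IC50 was taken from percent growth plotted against concentration. MIC was the lowest concentration with no detectable growth; MBC was the lowest concentration that killed the organism.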

Staphylococcus aureus [6] = assay: Antibacterial activity against Staphylococcus aureus infected in CD1 mouse thigh muscle assessed as reduction in colony formation unit at 3.0 mg/kg, ip administered 2 hrs after infection measured after 48 hrs relative to control; format: functional, Muscle tissue; set-up: scale not given: the % may be the effect or the level left; details: route intraperitoneal; summary of the method: as §1
Staphylococcus aureus [7] = assay: Antibacterial activity against Staphylococcus aureus infected in CD1 mouse thigh muscle assessed as reduction in colony forming unit at 15 mg/kg, ip administered 2 hrs after infection measured after 48 hrs relative to control; format: functional, Muscle tissue; set-up: scale not given: the % may be the effect or the level left; details: route intraperitoneal; summary of the method: as §1
Staphylococcus aureus [8] = assay: Antibacterial activity against methicillin-resistant Staphylococcus aureus at 100 ug/ml by NCCLS method; format: functional, organism-based

SMILES	Activity (Staphylococcus aureus [1])	Activity (Staphylococcus aureus [2])	Activity (Pseudomonas aeruginosa)	Activity (Escherichia coli)	Activity (Aspergillus fumigatus)	Activity (Vero)	Activity [3]	Activity (Candida albicans)	Activity (Cryptococcus neoformans)	IC50 (Staphylococcus aureus [4])	MIC (Staphylococcus aureus [4])	Activity (Mus musculus)	IC50 (Staphylococcus aureus [5])	MIC (Staphylococcus aureus [5])	Activity (Staphylococcus aureus [6])	Activity (Staphylococcus aureus [7])	IC50 (Staphylococcus aureus [8])	MIC (Staphylococcus aureus [8])
C[C@@H]1O[C@@H](Oc2c(-c3ccc(O)cc3)oc3cc(O)cc(O)c3c2=O)[C@H](OC(=O)/C=C/c2ccc(O)cc2)[C@H](OC(=O)/C=C/c2ccc(O)cc2)[C@H]1O	2.6 ×10⁷ /g	1.8 ×10⁷ /g	inactive	inactive	inactive	Non-toxic	inactive	inactive	inactive	3.7 µg/mL (≈ 5.11 µM)	13.3 µg/mL (≈ 18.4 µM)	Non-toxic	2 µg/mL (≈ 2.76 µM)	10 µg/mL (≈ 13.8 µM)	67%	78%	–	–
C[C@@H]1O[C@@H](Oc2c(-c3ccc(O)cc3)oc3cc(O)cc(O)c3c2=O)[C@H](OC(=O)/C=C\c2ccc(O)cc2)[C@H](OC(=O)/C=C/c2ccc(O)cc2)[C@H]1O	–	–	inactive	inactive	inactive	Non-toxic	inactive	inactive	inactive	1.4 µg/mL (≈ 1.93 µM)	3.8 µg/mL (≈ 5.24 µM)	–	0.7 µg/mL (≈ 0.966 µM)	1.3 µg/mL (≈ 1.79 µM)	–	–	–	–
Cc1onc(-c2ccccc2Cl)c1C(=O)N[C@@H]1C(=O)N2[C@@H]1SC(C)(C)[C@@H]2C(=O)O [CLOXACILLIN]	–	–	–	–	–	–	–	–	–	–	–	–	8.9 µg/mL (≈ 20.4 µM)	–	–	–	–	–
CCN1CCN(C(=O)N[C@@H](C(=O)N[C@@H]2C(=O)N3[C@@H]2SC(C)(C)[C@@H]3C(=O)O)c2ccccc2)C(=O)C1=O [PIPERACILLIN]	–	–	–	–	–	–	–	–	–	–	–	–	–	–	–	–	Not Active	inactive
COc1cccc(OC)c1C(=O)N[C@@H]1C(=O)N2[C@@H]1SC(C)(C)[C@@H]2C(=O)O [METHICILLIN]	–	–	–	–	–	–	–	–	–	0.4 µg/mL (≈ 1.05 µM)	2.5 µg/mL (≈ 6.57 µM)	–	–	–	–	–	Not Active	inactive
O=C(O)c1cn(C2CC2)c2cc(N3CCNCC3)c(F)cc2c1=O [CIPROFLOXACIN]	–	–	–	–	–	–	–	–	–	–	0.4 µg/mL (≈ 1.21 µM)	–	–	0.3 µg/mL (≈ 0.905 µM)	–	–	–	–
C[C@@H]1O[C@@H](Oc2c(-c3ccc(O)cc3)oc3cc(O)cc(O)c3c2=O)[C@H](OC(=O)/C=C/c2ccc(O)cc2)[C@H](OC(=O)/C=C\c2ccc(O)cc2)[C@H]1O	–	–	inactive	inactive	inactive	Non-toxic	inactive	inactive	inactive	1.6 µg/mL (≈ 2.21 µM)	5.8 µg/mL (≈ 8 µM)	–	0.8 µg/mL (≈ 1.1 µM)	1.7 µg/mL (≈ 2.35 µM)	–	–	–	–

Reference: ChEMBL document CHEMBL1153731, “Methicillin-resistant Staphylococcus aureus (MRSA)-active metabolites from Platanus occidentalis (American Sycamore)” (J Nat Prod, 2009)
